Measurements: PubChem BioAssay
Unmarked numbers belong to inactive results. Inconclusive results are not listed. Activity calls are given as the source filed them.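 How the source made its calls, unless noted: active means viability at or below 27.92% in each of two runs, the all-compound median minus 4 SD; inconclusive means no clear call, values can overlap the other calls; inactive means the rest.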

Experiments:
[1] = OD615 S. cerevisiae growth inhibition, permissive medium, pilot counter-assay, permissive growth control for S. cerevisiae lifespan shortening project (AID 705;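 active means growth inhibition above 25% in both replicates, a cutoff set 3 SD above the mean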); settings: OD615, 24 h, at 10 µM, stronger effect = higher value
How it was run: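 Material: engineered DeaD yeast; compound dosing: one dose 10 µM, DMSO 0.25% final; measure: yeast growth inhibition indicated by reduced 24 h OD615; detection: OD615 turbidity read; incubation: cells pre-grown 4 h, then 24 h compound exposure, 30 °C humidified; medium: permissive synthetic complete medium with raffinose and galactose carbon sources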

[2] = Restrictive medium S. cerevisiae growth inhibition, OD615, pilot screen of yeast lifespan reduction project, restrictive growth control (AID 706;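 active means growth inhibition above a set limit, 3 SD over mean compound inhibition, in both replicates, cut at about 43% in these data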;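 further: modified DeaD lifespan yeast strain shifted to restrictive glucose medium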); settings: OD615, 48 h, at 10 µM, stronger effect = higher value
How it was run: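 material = engineered S. cerevisiae DeaD strain | medium = glucose-based CSMM-D restrictive medium | times = 4 h pre-incubation, 48 h exposure at 30 °C | technique = OD615 absorbance reading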

[3] = viability gain of MRP-1-high H69AR cells under doxorubicin, pilot screen, MRP-1 activator project, CellTiter-Glo, duplicate (AID 807;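 active means viability increase at or above a cutoff of the median across tested compounds plus 3 SD, cut at about 8.5% in these data, passing the limit was not always enough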;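 further: compound pretreatment 18-22 h then 72 h combined with doxorubicin; 0% = doxorubicin alone and 100% = vehicle without doxorubicin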); settings: H69AR viability with doxorubicin, CellTiter-Glo luminescence; at 10 µM; stronger effect = higher value
[4] = growth suppression of beta-catenin knockout HCT116, pilot screen, human colon tumor cells (AID 823;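 active means cell viability at or below a set limit in both duplicate runs, the limit being the all-compound median minus 4 SD, cut at about 23% in these data, passing the limit was not always enough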;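 further: 0% = wells killed by 20 µM Hyamine and 100% = untreated DMSO cell wells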); settings: CellTiter-Glo, 60 h, at 10 µM, stronger effect = lower value
[5] = growth suppression of PTEN-deleted HCT116, pilot screen, cell-based, HCT116 clonal line, CellTiter-Glo (AID 824); settings: 60 h, at 10 µM, stronger effect = lower value;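 further: 0% = 20 µM Hyamine control and 100% = vehicle cell control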
[6] = inhibitors of the yeast RAM network, pilot screen, dse1pr::URA3 reporter, 5-FOA selection (AID 869;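 active means inhibition over a set limit, the all-compound mean plus 3 SD, in both replicate runs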;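 further: 0% = DMSO wells with no growth and 100% = 10 µM 1-NA-PP1 with full growth; RAM network block rescues cells from 5-FOA so hits raise OD615 growth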); settings: S. cerevisiae dse1pr::URA3 5-FOA growth, OD615, 2 d; at 10 µM; stronger effect = higher value; strain carries analog-sensitive mutant Cbk1 kinase
[7] = RAM signaling pathway blockade in yeast – S. cerevisiae, Pdr1DBD-CYC8 efflux-inhibited sensitized strain, primary screen (AID 1298;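 active means RAM network inhibition above 8.4% in each of two replicates, 3 SD over the compound average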;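 further: 0% = DMSO untreated cells without growth and 100% = 10 µM 1-NA-PP1 full growth; higher means more yeast growth rescued from 5-FOA killing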); settings: S. cerevisiae cbk1-as DSE1-URA3 strain, 5-FOA growth OD615, 2 d; at 50 µM; stronger effect = higher value

SMILES | growth inhibition [1] [%] | growth inhibition [2] | viability increase [3] [%] | viability [4] | viability [5] | inhibition [6] [%] | RAM network inhibition [7] [%]
FC(F)(F)c1cccc(-c2ccc(-c3csnn3)o2)c1 | -0.85 | 6.13% | -0.47 | 82.2% | 83.6% | 1.4 | 9.48
CCSC1=C(C#N)C(c2ccccc2C)CC(=O)N1 (stereo not drawn) | -9.12 | -23.4% | -2.22 | 92.5% | 87.7% | 1.98 | 4.78
CC1(C)Oc2ccc3ccc(=O)oc3c2/C(=C/N)C1=O | -6.37 | -4.45% | -4.51 | 88.5% | 81.7% | 0.535 | -0.57
Cc1nnc(NC(=O)CSc2nnc(Cc3cccn3C)n2-c2ccccc2)s1 | 10.8 | 46.5% (active) | 0.97 | 95% | 95.3% | 1.31 | 4.48
Cc1c(C(=O)NCCCN2CCOCC2)sc2nc(-c3ccccc3)cn12 | -10.7 | -11.8% | -1.59 | 92.2% | 96% | 3.44 | -0.37
CC(C)n1c(CCC(=O)O)ccc1-c1ccccc1 | 3.21 | 4.49% | -0.71 | 96% | 101% | 0.285 | 1.3
CC1=C(NCCc2ccccc2)CCC1=O | 1.6 | -14.4% | -2.97 | 92% | 86.2% | 1.74 | 2.7
Cc1cc(Nc2ccc(F)cc2F)n2ncnc2n1 | -1.61 | 6.47% | -1.6 | 96.5% | 97.8% | 1.35 | 1.04
CS(=O)(=O)n1nc(C(=O)N2CCOCC2)nc1N | -10 | -18.6% | 0.47 | 103% | 98.4% | 2.68 | 5.4
COc1ccc(NC(=O)Nc2nnc(N3CCC(C)CC3)s2)cc1OC | -8.13 | -23% | -4.49 | 107% | 98.1% | 1.59 | 1.42
CSc1cccc(NC(=O)CN(c2cc(C)ccc2C)S(C)(=O)=O)c1 | -4.02 | -2.52% | -3.54 | 77.4% | 79.8% | -0.95 | 1.46
O=C(CSc1nnc(Cc2cc(=O)[nH]c(=O)[nH]2)n1-c1ccc(F)cc1)N1CCCCC1 | -4.41 | 1.35% | -0.28 | 104% | 105% | 0.87 | 2.55
COC(=O)c1ccccc1N(Cc1ccccc1)S(C)(=O)=O | -3.77 | -8.56% | -4.02 | 90.6% | 105% | -0.425 | 1.83
COc1cccc(C(=O)Nc2ccc3nc(N4CCN(c5ncccn5)CC4)cc(C)c3c2)c1OC | 12 | -8.24% | -5.36 | 9.73% (active) | 12.8% (active) | 0.73 | 4.05
CN(C)S(=O)(=O)c1ccc2c(c1)c(=O)c(C(=O)N1CCOCC1)cn2C | -8.25 | 2.44% | 0.13 | 103% | 89.4% | 1.79 | -0.67
CCn1c(SCC(=O)Nc2cccc(F)c2)nc2c(c1=O)SC(C)C2 (stereo not drawn) | -11.8 | -1.47% | -0.53 | 94.8% | 86.8% | 1.57 | 4.64
CN(C)c1ccc(C2N3CC4(C)CN2CC(C)(C3)C4O)cc1 (stereo not drawn) | -21.5 | -10.9% | 0.46 | 101% | 99% | 2.33 | 2.42
O=C(Nc1nnc(-c2cccs2)o1)c1ccco1 | -0.7 | -3.64% | -4.39 | 93.8% | 89.8% | 0.34 | -2.19
COc1ccccc1C(=O)Nc1ccc2oc(-c3ccc(F)cc3)nc2c1 | -2.88 | 0.83% | -2.78 | 96% | 96.5% | 2.88 | 1.85
COc1ccc(Cc2nnc(SC)[nH]c2=O)cc1OC | 0.615 | -16.6% | -1.67 | 101% | 99.4% | 0.225 | 1.41
Cc1cccc(-n2ncc3c(N4CCC(C)CC4)ncnc32)c1 | -5.82 | 10.6% | 4.21 | 81.4% | 82.9% | -0.31 | 1.32
COC(=O)c1ccc(OC(=O)c2nn(C)cc2Cl)c(OC)c1 | -0.14 | 10.2% | -5.78 | 101% | 95.5% | -0.22 | -0.57
CCCCOCCCNC(=O)Cc1cccs1 | -16.7 | -10.3% | -2.03 | 91.8% | 90% | 0.465 | 5.12
COc1ccc(C(=O)c2coc3ccc(O)c(CN(C)C)c23)cc1 | -15 | -11.6% | -2.46 | 84.4% | 76.1% | 0.74 | -1.93
